The text below walks through data of ChEMBL document CHEMBL1136923, “Highly potent, orally available anti-inflammatory broad-spectrum chemokine inhibitors” (J Med Chem, 2009).

SMILES strings stand for the structures.

What all share (type): functional
In assay [1] the test system is Mus musculus. As to the kind of experiment: Antiinflammatory activity in mouse assessed as inhibition of LPS-induced TNFalpha upregulation at 0.3 ug, sc measured 2 hrs after LPS challenge. In outline:
(§1)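 Murine sublethal endotoxemia: LPS given intraperitoneally, with serum TNF-α measured 2 h after the LPS injection as the end point. Compound was given subcutaneously or orally. Vehicle was 0.6% DMSO and 1% carboxymethylcellulose (final concentrations) in sterile water. Effect is reported as % relative to control.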

Assay [2] has as its system Mus musculus. Nature of the assay: Antiinflammatory activity in sc dosed mouse assessed as inhibition of LPS-induced TNFalpha upregulation measured 2 hrs after LPS challenge relative to control. The essentials:
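Murine sublethal LPS endotoxemia screen. LPS is injected intraperitoneally and serum TNF-α is measured 2 h later as the end point. Compound is given subcutaneously or orally in a vehicle of 0.6% DMSO plus 1% carboxymethylcellulose (final concentrations) in sterile water. Values are % relative to control.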

Assay [3] relates to Mus musculus. As to the kind of experiment: Antiinflammatory activity in mouse assessed as inhibition of LPS-induced TNFalpha upregulation at 0.03 ug, sc measured 2 hrs after LPS challenge. In outline: as §1
The subject of assay [4] is Mus musculus. Nature of the assay: Antiinflammatory activity in mouse assessed as inhibition of LPS-induced TNFalpha upregulation at 0.003 mg, sc measured 2 hrs after LPS challenge. The essentials:
as §1

The subject of assay [5] is Mus musculus. Nature of the assay: Antiinflammatory activity in mouse assessed as inhibition of LPS-induced TNFalpha upregulation at 300 pg, sc measured 2 hrs after LPS challenge. In outline:
(§2)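 Sublethal murine endotoxemia with LPS given intraperitoneally. Compound was given subcutaneously in vehicle of 0.6% DMSO and 1% carboxymethylcellulose (final concentrations) in sterile water. Serum TNF-α was measured 2 h after LPS injection. Values are expressed as % relative to control.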

Assay [6] deals with Mus musculus. As to the kind of experiment: Antiinflammatory activity in sc dosed mouse assessed as inhibition of LPS-induced TNFalpha upregulation measured 2 hrs after LPS challenge.
The test system of assay [7] is Mus musculus. As to the kind of experiment: Antiinflammatory activity in mouse assessed as inhibition of LPS-induced TNFalpha upregulation at 0.06 mg, sc measured 2 hrs after LPS challenge. The essentials: as §2
In assay [8] the test system is Mus musculus. Nature of the assay: Antiinflammatory activity in mouse assessed as inhibition of LPS-induced TNFalpha upregulation at 0.003 ug, sc measured 2 hrs after LPS challenge. The essentials: as §1
For assay [9], the system named is Mus musculus. As to the kind of experiment: Antiinflammatory activity in mouse assessed as inhibition of LPS-induced TNFalpha upregulation at 0.03 mg, sc measured 2 hrs after LPS challenge. In outline: as §2
Assay [10] deals with Mus musculus. Nature of the assay: Antiinflammatory activity in mouse assessed as inhibition of LPS-induced TNFalpha upregulation at 0.015 mg, sc measured 2 hrs after LPS challenge. In outline: as §2
Assay [11] concerns Mus musculus. Nature of the assay: Antiinflammatory activity in mouse assessed as inhibition of LPS-induced TNFalpha upregulation at 0.12 mg, sc measured 2 hrs after LPS challenge. In outline:
as §2

Take `C[C@@H]1C[C@H]2[C@@H]3CCC4=CC(=O)C=C[C@]4(C)[C@@]3(F)[C@@H](O)C[C@]2(C)[C@@]1(O)C(=O)CO` [DEXAMETHASONE]: the “inhibition (INH)” value in the assay on Mus musculus [1] is 69%; in the assay with Mus musculus [2], 90%; with Mus musculus [3], 33%; in the assay on Mus musculus [4], 75%; in the assay with Mus musculus [5] it was 24%; with Mus musculus [7], 87%. Further, the “inhibition (INH)” value is 31% in the assay with Mus musculus [8], 90% in the assay with Mus musculus [9], 84% in the assay on Mus musculus [10] and 88% in the assay on Mus musculus [11]. Further, in the assay on Mus musculus [6], the ED50 was found to be 3 µg/kg.

By ED50 is commonly meant the dose that gives a 50% effect, or the effect in half of the subjects.
